The subject of series [1] is Mus musculus. Briefly: Anticonvulsant activity in ip dosed C57B/6 mouse assessed as protection against maximal electroshock-induced seizures administered before 30 mins of MES induction. In kind it is functional. To be noted: C57B/6, ip, 0.5 h. In short, it runs like this: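 Compound in polyethyleneglycol-400 given ip to C57B/6 mice (18–25 g, 10 per group) over a dose range. 30 min post-dose, 60-Hz alternating current, 50 mA, applied via corneal electrodes for 0.2 s. Protection scored as abolition of hind-leg tonic maximal extension; doses spanning 10–90% protection used to derive ED50.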
Background: Protection in the maximal electroshock model is a classic sign of anticonvulsant action.

Series [2] can be described thus: Neurotoxicity in C57B/6 mouse assessed as inability to maintain equilibrium on 1-in diameter rod for 1 min after 30 mins by rotarod test. In kind it is toxicity, organism-based. Particulars: in vivo. The method, boiled down:
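Rotarod neurotoxicity: C57B/6 mice (18–25 g, groups of 10) dosed ip with compound in polyethyleneglycol-400 over a dose range; 30 min later placed on 1-in. knurled rod rotating at 6 rpm for 1 min. Toxicity = failure to keep equilibrium in each of three trials; doses spanning 10–90% used for TD50.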
In general terms: In the rotarod test animals must keep their balance on a rotating rod.

For series [3], the species on record is Mus musculus. Briefly: Protective index, ratio of TD50 for neurotoxicity in C57B/6 mouse to ED50 for anticonvulsant activity in C57B/6 mouse. In kind it is functional. The method, boiled down: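 PI computed as TD50 (rotarod neurotoxicity) divided by ED50 (MES test), both in ip-dosed C57B/6 mice, compounds in PEG-400, tested 30 min post-dose.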
Series [4] has as its system Mus musculus. Briefly: Anticonvulsant activity in ip dosed C57B/6 mouse assessed as protection against strychnine-induced seizures administered before 30 mins of strychnine induction measured for 30 mins. The format is functional, organism-based. The method, boiled down:
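C57B/6 mice (18–25 g, groups of 10) received compound ip in polyethyleneglycol-400; 30 min later strychnine chlorhydrate in saline (1.2 mg/mL, 1 mL/kg) given sc, a dose convulsing all naïve animals. Mice observed individually for 30 min.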

In series [5] the test system is Mus musculus. The experiment in a line: Anticonvulsant activity in ip dosed C57B/6 mouse assessed as protection against pentylenetetrazole-induced seizures administered before 30 mins of pentylenetetrazole induction. The format is functional. Particulars: C57B/6, ip, 0.5 h. The method, boiled down:
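Pentylenetetrazole 85 mg/kg sc, a dose convulsing 100% of naïve animals, given 30 min after ip compound (PEG-400 vehicle, several doses) to C57B/6 mice, 18–25 g, groups of 10. ED50 calculated as dose preventing tonic convulsions in 50% of animals.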

The test system of series [6] is Mus musculus. The experiment in a line: Anticonvulsant activity in ip dosed C57B/6 mouse assessed as protection against thiosemicarbazide-induced seizures administered before 30 mins of thiosemicarbazide induction measured after 1 hr. The format is functional. To be noted: C57B/6, ip. In short, it runs like this:
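Thiosemicarbazide 50 mg/kg ip, a dose convulsing 100% of animals, given 30 min after ip test compound (PEG-400, various doses) to C57B/6 mice (18–25 g, n=10/group). Tonic convulsions scored; ED50 calculated as dose preventing them in 50% of treated animals.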

Series [7] relates to Mus musculus. The experiment in a line: Anticonvulsant activity in ip dosed C57B/6 mouse assessed as protection against isoniazid-induced seizures administered before 30 mins of isoniazid induction measured for 1 hr. In kind it is functional. Particulars: C57B/6, ip. The method, boiled down: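 Mice (C57B/6, 18–25 g; n=10 per group) dosed ip with compound in PEG-400 at several doses, then challenged 30 min later with isoniazid 250 mg/kg ip, a dose convulsing all naïve animals. Housed singly and watched 1 h for tonic convulsions; ED50 = dose preventing them in 50% of animals.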

The subject of series [8] is Mus musculus. The experiment in a line: Anticonvulsant activity in ip dosed C57B/6 mouse assessed as protection against 3 mercaptopropionic acid-induced seizures administered before 30 mins of 3 mercaptopropionic acid induction measured after 1 hr. The format is functional. To be noted: C57B/6, ip. The method, boiled down: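 C57B/6 mice (18–25 g), groups of 10, given test compound ip in polyethyleneglycol-400 across a dose range; 30 min later 3-MP 40 mg/kg in saline injected sc. Endpoint: prevention of tonic convulsions; ED50 calculated as dose protecting 50% of animals.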

In general, ED50 refers to the dose at which the effect has come halfway, by size or by number of responders. By TD50 is commonly meant the dose at which the toxic effect under study appears in half of the subjects.

The source made the active and inactive calls. No cut-off for these calls is given here.

As for `CCCCCCCCOc1ccc2c(c1)CCc1nncc(=O)n1-2`, in series [1], the ED50 turned out to be 12.7 mg/kg. Besides, the TD50 at 30 min in series [2] is 98.6 mg/kg. Further, the PI in series [3] is given as 7.76.

In the case of `O=c1cnnc2n1-c1ccc(OCc3ccc(Br)cc3)cc1CC2`, in series [1], the ED50 amounted to 64.2 mg/kg.

As to `O=c1cnnc2n1-c1ccc(OCc3ccc(F)cc3)cc1CC2`, in series [1], the ED50 worked out at 38 mg/kg.

For the molecule `Cc1ccc(COc2ccc3c(c2)CCc2nncc(=O)n2-3)cc1`, the median effective dose (ED50) in series [1] came out at 27.4 mg/kg.

Turning to `O=C1CCc2cc(OCc3ccccc3)ccc2N1`, in series [1], the ED50 came to 29.6 mg/kg.

Take `O=c1cnnc2n1-c1ccc(OCc3ccccc3)cc1CC2`: the median effective dose (ED50) in series [1] is 22.8 mg/kg.

On to `O=c1cnnc2n1-c1ccc(OCc3ccccc3Cl)cc1CC2`, for which the ED50 in series [1] came out at 13.7 mg/kg. Moreover, the TD50 at 30 min in series [2] was determined as 106 mg/kg. In addition, the PI in series [3] is 7.7.

For `COc1ccc(COc2ccc3c(c2)CCc2nncc(=O)n2-3)cc1OC`, in series [1], the 50% effective dose (ED50) was 45.6 mg/kg.

For `O=c1cnnc2n1-c1ccc(OCc3ccc(Cl)cc3Cl)cc1CC2`, the 50% effective dose (ED50) in series [1] stood at 26.4 mg/kg.

In the case of `CCCCOc1ccc2c(c1)CCc1nncc(=O)n1-2`, the median effective dose (ED50) in series [1] worked out at 22.7 mg/kg.

`NC(=O)N1c2ccccc2C=Cc2ccccc21` [CARBAMAZEPINE]: the ED50 result in series [4] was “inactive”. The PI in series [3] stood at 6.4.

Regarding `O=c1cnnc2n1-c1ccc(OCc3ccccc3F)cc1CC2`, in series [1], the median effective dose (ED50) turned out to be 23.7 mg/kg.

On to `CCCCCCOc1ccc2c(c1)CCc1nnc(C)c(=O)n1-2`, for which the median effective dose (ED50) in series [1] was more than 100 mg/kg.

`CCCCCOc1ccc2c(c1)CCc1nncc(=O)n1-2`: in series [1], the ED50 worked out at 21.9 mg/kg.

With `CCCCCCOc1ccc2c(c1)CCc1nncc(=O)n1-2`, the median effective dose (ED50) in series [1] came to 19.7 mg/kg. Besides, in series [2], the TD50 at 30 min is 82.2 mg/kg. Moreover, the PI in series [3] came out at 4.2.

`CCCCCCCCCCCCOc1ccc2c(c1)CCc1nncc(=O)n1-2`: the 50% effective dose (ED50) in series [1] came to 54.8 mg/kg.

`COc1ccc(COc2ccc3c(c2)CCc2nncc(=O)n2-3)cc1`: the ED50 in series [1] came to 56.8 mg/kg.

As for `CCCCCCCOc1ccc2c(c1)CCc1nncc(=O)n1-2`, the 50% effective dose (ED50) in series [1] came to 11.4 mg/kg. Further, the TD50 at 30 min in series [2] was determined as 114 mg/kg. For the same molecule, in series [3], the PI is 10.

Turning to `O=c1cnnc2n1-c1ccc(OCc3ccccc3Br)cc1CC2`, the ED50 in series [1] turned out to be 16.4 mg/kg. Moreover, the TD50 at 30 min in series [2] is 132 mg/kg. In series [3], the PI worked out at 8.

Regarding `O=c1cnnc2n1-c1ccc(OCc3ccc(Cl)cc3)cc1CC2`, the ED50 in series [1] was determined as 32.9 mg/kg.

Consider `CCOc1ccc2c(c1)CCc1nncc(=O)n1-2`, for which the 50% effective dose (ED50) in series [1] came to 39.4 mg/kg.

In the case of `O=c1cnnc2n1-c1ccc(OCc3cccc(F)c3)cc1CC2`, in series [1], the ED50 turned out to be 31.7 mg/kg.

On to `Cc1nnc2n(c1=O)-c1ccc(OCc3ccccc3)cc1CC2`, for which the 50% effective dose (ED50) in series [1] was more than 100 mg/kg.

For the molecule `c1ccc(COc2ccc3c(c2)CCc2nncn2-3)cc1`, the ED50 in series [5] was 24 mg/kg.

Consider `O=c1cnnc2n1-c1ccc(OCc3c(Cl)cccc3Cl)cc1CC2`, for which the median effective dose (ED50) in series [1] was found to be 20.5 mg/kg.

For the molecule `O=c1cnnc2n1-c1ccc(OCc3cccc(Cl)c3)cc1CC2`, the ED50 turned out to be 15.8 mg/kg in series [6]; 22.8 mg/kg in series [1]; 19.7 mg/kg in series [7]; 11.8 mg/kg in series [8]; 11.3 mg/kg in series [5]. Further, in series [4], the ED50 entry is “inactive”.

Turning to `CCCOc1ccc2c(c1)CCc1nncc(=O)n1-2`, in series [1], the ED50 was 32.9 mg/kg.

These data come from ChEMBL document CHEMBL1138577, “Design, synthesis of 8-alkoxy-5,6-dihydro-[1,2,4]triazino[4,3-a]quinolin-1-ones with anticonvulsant activity” (Eur J Med Chem, 2009).
